# What was measured:
# [1] = biological target: T1, 5-hydroxytryptamine receptor 1A (Rattus norvegicus, UniProt P19327); experiment: Binding affinity for 5-hydroxytryptamine 1A receptor measured by displacing [3H]8-OH-DPAT from rat cortical membranes
# T1 sequence (P19327 whole entry): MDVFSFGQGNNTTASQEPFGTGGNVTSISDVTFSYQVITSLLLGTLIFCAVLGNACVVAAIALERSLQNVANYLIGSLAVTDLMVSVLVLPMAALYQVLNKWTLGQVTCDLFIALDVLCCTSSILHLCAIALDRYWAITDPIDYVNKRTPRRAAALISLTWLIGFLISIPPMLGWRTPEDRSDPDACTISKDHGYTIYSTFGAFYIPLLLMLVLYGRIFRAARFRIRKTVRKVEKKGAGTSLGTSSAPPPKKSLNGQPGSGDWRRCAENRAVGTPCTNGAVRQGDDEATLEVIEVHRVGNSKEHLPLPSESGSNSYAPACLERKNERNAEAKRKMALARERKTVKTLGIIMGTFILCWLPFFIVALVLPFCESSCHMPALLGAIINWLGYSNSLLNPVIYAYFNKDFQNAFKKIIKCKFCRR
# Procedure, shortened: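 Rat hippocampus or cortex membranes; 1 nM [3H]-8-OH-DPAT; nonspecific binding set with 1 μM serotonin. Incubated with competing drug 45–60 min at 37 °C in buffer, then vacuum-filtered on glass-fiber filters and washed with ice-cold buffer. IC50 from nonlinear fit of competition curves, mean of 3–7 experiments. Ki by Cheng–Prusoff.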
# [2] = biological target: T2, Alpha-1A adrenergic receptor (Rattus norvegicus, UniProt P43140); experiment: Binding affinity for Alpha-1 adrenergic receptor measured by displacing [3H]prazosin from rat cortical membranes
# T2 sequence (P43140 whole entry): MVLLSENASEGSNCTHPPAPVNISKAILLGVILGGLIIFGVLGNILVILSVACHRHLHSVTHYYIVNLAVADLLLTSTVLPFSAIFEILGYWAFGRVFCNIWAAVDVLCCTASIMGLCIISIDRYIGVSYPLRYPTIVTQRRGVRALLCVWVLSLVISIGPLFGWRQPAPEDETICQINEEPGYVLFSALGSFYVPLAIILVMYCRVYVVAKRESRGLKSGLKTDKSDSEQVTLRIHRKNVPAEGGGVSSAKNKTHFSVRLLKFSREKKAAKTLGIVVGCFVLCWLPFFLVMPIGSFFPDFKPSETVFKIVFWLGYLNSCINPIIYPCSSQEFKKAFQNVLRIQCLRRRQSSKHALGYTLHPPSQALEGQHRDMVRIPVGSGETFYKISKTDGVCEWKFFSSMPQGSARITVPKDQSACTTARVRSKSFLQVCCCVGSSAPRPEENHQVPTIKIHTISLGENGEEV
# Procedure, shortened: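 Rat cortex membranes labelled with 0.4 nM [3H]prazosin; 10 μM phentolamine defined nonspecific binding. Incubation with competing drugs 45–60 min at 37 °C, then vacuum filtration on glass-fiber filters with ice-chilled buffer wash. IC50 by nonlinear curve fitting (three to seven experiments); Ki via Cheng–Prusoff using KD 0.1 nM for [3H]prazosin.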
# [3] = biological target: T3, Adrenergic receptor alpha-2 (Homo sapiens, UniProt P08913+P18825+P18089); experiment: Binding affinity towards Alpha-2 adrenergic receptor in human platelet membranes using [3H]yohimbine; format: cell membranes
# T3 sequence (P08913 whole entry): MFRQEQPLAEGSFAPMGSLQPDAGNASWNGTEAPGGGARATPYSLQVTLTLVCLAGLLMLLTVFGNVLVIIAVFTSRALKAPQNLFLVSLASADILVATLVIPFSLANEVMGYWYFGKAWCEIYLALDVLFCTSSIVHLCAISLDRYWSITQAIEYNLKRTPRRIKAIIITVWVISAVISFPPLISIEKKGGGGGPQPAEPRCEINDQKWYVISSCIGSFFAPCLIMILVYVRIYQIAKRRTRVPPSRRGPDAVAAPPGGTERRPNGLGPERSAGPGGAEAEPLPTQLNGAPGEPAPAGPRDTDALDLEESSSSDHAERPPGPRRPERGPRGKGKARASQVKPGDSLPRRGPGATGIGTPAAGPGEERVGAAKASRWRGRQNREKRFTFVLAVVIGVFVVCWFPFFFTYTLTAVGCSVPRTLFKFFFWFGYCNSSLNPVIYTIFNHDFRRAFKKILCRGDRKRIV
# T3 sequence (P18825 whole entry): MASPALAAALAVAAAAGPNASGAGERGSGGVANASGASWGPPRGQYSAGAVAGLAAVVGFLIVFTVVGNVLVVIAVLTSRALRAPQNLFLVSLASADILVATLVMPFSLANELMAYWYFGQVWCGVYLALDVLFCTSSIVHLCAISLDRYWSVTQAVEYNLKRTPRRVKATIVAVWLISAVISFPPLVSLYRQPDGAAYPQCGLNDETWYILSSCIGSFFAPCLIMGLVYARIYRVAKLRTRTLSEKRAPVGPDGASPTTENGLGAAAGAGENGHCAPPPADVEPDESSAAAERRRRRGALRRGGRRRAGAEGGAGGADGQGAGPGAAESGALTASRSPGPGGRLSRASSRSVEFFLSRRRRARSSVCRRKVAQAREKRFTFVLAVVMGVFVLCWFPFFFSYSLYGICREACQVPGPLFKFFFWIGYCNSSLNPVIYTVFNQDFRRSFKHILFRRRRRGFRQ
# T3 sequence (P18089 whole entry): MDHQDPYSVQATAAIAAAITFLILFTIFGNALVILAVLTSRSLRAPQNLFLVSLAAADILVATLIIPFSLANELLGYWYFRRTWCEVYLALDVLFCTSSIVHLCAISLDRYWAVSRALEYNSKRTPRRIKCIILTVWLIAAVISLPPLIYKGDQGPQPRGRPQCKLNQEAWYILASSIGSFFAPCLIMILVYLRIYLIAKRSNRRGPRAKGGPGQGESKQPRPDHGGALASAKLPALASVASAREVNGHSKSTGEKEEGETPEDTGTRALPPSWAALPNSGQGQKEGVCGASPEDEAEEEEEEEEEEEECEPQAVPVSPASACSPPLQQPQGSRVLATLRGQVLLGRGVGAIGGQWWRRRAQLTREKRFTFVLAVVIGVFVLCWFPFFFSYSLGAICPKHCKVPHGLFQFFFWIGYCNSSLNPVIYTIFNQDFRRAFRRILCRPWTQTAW
# Procedure, shortened: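 Human platelet membranes, [3H]yohimbine 3.5 nM; nonspecific binding defined by 100 μM phentolamine. Competition run 45–60 min at 37 °C, stopped by rapid vacuum filtration over glass-fiber filters and ice-chilled buffer washes. IC50 by nonlinear regression, mean of three to seven experiments; converted to Ki with the Cheng–Prusoff equation.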
# [4] = biological target: Beta-2 adrenergic receptor (Homo sapiens, UniProt P07550); experiment: Binding affinity towards Beta-2 adrenergic receptor in human peripheral mononuclear leukocyte membranes using [125I]pindolol
# Chain of Beta-2 adrenergic receptor (P07550 whole entry): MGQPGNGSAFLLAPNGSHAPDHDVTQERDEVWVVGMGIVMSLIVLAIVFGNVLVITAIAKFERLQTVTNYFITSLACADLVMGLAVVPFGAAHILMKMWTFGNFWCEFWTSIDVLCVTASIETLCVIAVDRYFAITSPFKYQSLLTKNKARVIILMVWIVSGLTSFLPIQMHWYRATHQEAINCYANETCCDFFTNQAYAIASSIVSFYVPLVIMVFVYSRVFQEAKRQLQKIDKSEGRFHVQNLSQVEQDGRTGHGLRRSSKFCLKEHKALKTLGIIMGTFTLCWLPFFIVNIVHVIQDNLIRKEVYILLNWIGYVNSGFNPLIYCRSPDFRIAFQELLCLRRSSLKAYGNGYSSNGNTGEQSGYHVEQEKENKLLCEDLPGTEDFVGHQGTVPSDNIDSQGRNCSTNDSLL
# Procedure, shortened: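 Membranes from human peripheral blood mononuclear leukocytes bound [125I]pindolol (100 pM); 1 μM (-)-propranolol gave nonspecific binding. 45–60 min at 37 °C with or without competitors, then rapid filtration through glass-fiber filters and ice-cold buffer wash. IC50 from nonlinear fitting over three to seven experiments; Ki by Cheng–Prusoff.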
# [5] = biological target: T2, Alpha-1A adrenergic receptor; experiment: Binding affinity measured for alpha-1 adrenergic receptor by displacement of [3H]prazosin from rat cortical membranes; format: cell membranes, Membrane
# [6] = biological target: T1, 5-hydroxytryptamine receptor 1A
Compound,Ki [1] [nM],Ki [2] [nM],Ki [3],Ki [4] [nM],Ki [5] [nM],Ki [6] [nM]
COc1ccccc1N1CCN(CCn2c(=O)[nH]c3c([nH]c4ccccc43)c2=O)CC1,50,0.21,>= 1000 nM,> 100000,–,–
CCN(CC)CCn1c(=O)[nH]c2c([nH]c3ccccc32)c1=O,–,–,–,–,> 100000,–
O=c1[nH]c2c([nH]c3ccccc32)c(=O)n1CCN1CCN(c2ccccc2)CC1,> 100000,1.8,> 100000 nM,> 100000,–,–
COc1ccc(N2CCN(CCn3c(=O)[nH]c4c([nH]c5ccccc54)c3=O)CC2)cc1,> 100000,> 5000,> 100000 nM,> 100000,–,–
CN(C)CCn1c(=O)[nH]c2c([nH]c3ccccc32)c1=O,–,–,–,–,> 100000,–
CN(C)CCCn1c(=O)[nH]c2c([nH]c3ccccc32)c1=O,–,–,–,–,> 100000,–
COc1ccccc1N1CCN(CCn2c(=O)c3c(c4ccccc4n3C)n(C)c2=O)CC1,1.5,0.32,2215 nM,–,–,–
O=c1[nH]c2c([nH]c3ccccc32)c(=O)n1CCN1CCN(c2ccc(Cl)cc2)CC1,> 100000,≥ 10000,> 100000 nM,> 100000,–,–
O=c1[nH]c2c([nH]c3ccccc32)c(=O)n1CCN1CCOCC1,–,–,–,–,> 100000,–
CCOC(=O)N1CCN(CCn2c(=O)[nH]c3c([nH]c4ccccc43)c2=O)CC1,–,–,–,–,> 100000,–
O=c1[nH]c2c([nH]c3ccccc32)c(=O)n1CCN1CCCC1,–,–,–,–,> 100000,–
COc1ccccc1N1CCN(CCCn2c(=O)[nH]c3c([nH]c4ccccc43)c2=O)CC1,308,13,55 nM,1180,–,–
O=c1[nH]c2c([nH]c3ccccc32)c(=O)n1CCN1CCCCC1,–,–,–,–,> 100000,–
O=c1[nH]c2c([nH]c3ccccc32)c(=O)n1CCN1CCN(c2ccccc2Cl)CC1,> 100000,0.53,> 100000 nM,> 100000,–,–
CCN(CC)CCCn1c(=O)[nH]c2c([nH]c3ccccc32)c1=O,–,–,–,–,> 100000,–
O=c1[nH]c2c([nH]c3ccccc32)c(=O)n1CCN1CCNCC1,–,> 100000,–,–,–,–
COc1ccccc1N1CCNCC1,281,–,–,–,3510,–
Clc1ccccc1N1CCNCC1,–,–,–,–,710,226
